Test results taken from article PMC9673813 (International Journal of Nanomedicine, 2022).
≈ marks a conversion by molar mass, not a printed value. Read-outs that look alike come from different tables or passages of the source.

Legend:
[1] = In vitro release investigation; assay type: physicochemical
Procedure, shortened: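 Test formulation (1 mL, 200 ug/mL) was placed in a dialysis bag (8000–14,000 Da) in 200 mL PBS with 0.2% Tween-80, at 37 °C and 120 r/min. 3 mL of medium was withdrawn and replaced at 0.25–168 h. Samples were centrifuged at 8000 r/min for 10 min, and supernatant was analysed by HPLC for cumulative release. Data were fitted to zero-order, first-order and Higuchi models, with r² calculated; n=3.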

[2] = Pharmacokinetics in SD rats; assay type: in vivo; conditions: 10 mg/kg
Procedure, shortened: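 SD rats (n=5/group) were injected with 10 mg/kg. Blood (0.3 mL) was collected at 0.08–120 h into heparin tubes and centrifuged. Plasma (100 μL) was extracted with methanol:ethyl acetate 10:90 and analysed by HPLC: C18 column, acetonitrile–phosphate water pH 4.0 65:35, 0.8 mL/min, 30 °C, 227 nm. Results are mean ± SEM.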

[3] = system: breast cancer cell line MCF-7; experiment: In vitro cytotoxicity assay; assay type: cell-based; conditions: Homo sapiens
Procedure, shortened: (§1)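 Cells grown in high-glucose DMEM with 10% FBS and 1% penicillin/streptomycin at 37°C, 5% CO2. Log-phase cells trypsinized, seeded at 5×10³/well, grown 24 h. Test formulations and blank nanoparticles added at 5, 10, 20, 40, 80 ug/mL for 24, 48, 72 or 96 h. MTT (5 mg/mL stock) added for 3–4 h, formazan dissolved in DMSO, A490 read. Inhibition rate calculated from blank-, control- and test-well OD. Dose–effect curves plotted; n=3.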

[4] = system: normal hepatocyte cell line L02; experiment: In vitro cytotoxicity assay; assay type: cell-based
Procedure, shortened: as §1

[5] = system: MCF-7 tumor; experiment: In vivo antitumor assessment in MCF-7 tumor-bearing nude mice; design: species or system BALB/c nude mice
Procedure, shortened: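 Female BALB/c nude mice, 4 weeks old, were inoculated in the left armpit with 0.1 mL MCF-7 suspension (3 × 10⁷ cells/mL). Dosing started at ~100 mm³ (n=10/group; saline control): 10 mg/kg intraperitoneally every 3 days for 20 days. Body weight and tumor volume (V = π/6·AB²) were measured every 3 days, and deaths tallied every 5 days. Tumors were weighed on day 20; IR = 1 − drug/control tumor weight. Procedures were blinded.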

[6] = In vivo acute toxicity; design: species or system BALB/c mice; conditions: single i.p. 40 mg/kg
Procedure, shortened: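 Female BALB/c mice, 7 weeks, 20 ± 3 g, n=10/group, received a single intraperitoneal 40 mg/kg dose; saline control at equal volume. Status and deaths were recorded daily, and survival was followed over 10 days. Heart, liver and kidney from three randomly selected mice per group were H&E-stained for pathology.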

[7] = In vivo cumulative toxicity; design: species or system BALB/c mice

Structure (SMILES): CC(=O)O[C@H]1C(=O)[C@@]2(C)[C@H]([C@H](OC(=O)c3ccccc3)[C@]3(O)C[C@H](OC(=O)[C@H](O)[C@@H](NC(=O)c4ccccc4)c4ccccc4)C(C)=C1C3(C)C)[C@]1(OC(C)=O)CO[C@@H]1C[C@@H]2O [PTX, Paclitaxel]
- release model that the in vitro release behavior accords with [1]: first-order model
- cumulative release rate at 24 h ([1]; PBS with 0.2% Tween-80, 37 °C, 24 h): over 60%
- First-Order Equation k1 ([1]; rate constant of release): 0.0711
- Higuchi's Equation kh ([1]; rate constant of release): 7.2999
- Zero Order Equation k0 ([1]; rate constant of release): 0.5097
- time up to which plasma PTX concentration stayed detectable ([2]; SD rats, intravenous injection, sampling to 120 h): 12 h
- AUC(0-t) ([2]; SD, rat, plasma, iv): 2380 ± 276 ng·h/mL
- MRT last ([2]; SD, rat, plasma, iv): 4.94 ± 0.653 h
- Tmax ([2]; SD, rat, plasma, iv): 0.25 ± 0.02 h
- Vd ([2]; SD, rat, plasma, iv): 54.5 ± 8.53 L/kg
- clearance ([2]; SD, rat, plasma, iv): 57.2 mL/min/kg
- half-life ([2]; SD, rat, plasma, iv): 11 ± 0.773 h
- IC50 ([3]; MCF7, 24 h, read-out: IC50 24 h): > 80 µg/mL
- IC50 ([3]; MCF7, 48 h, read-out: IC50 48 h): 64.3 ± 5.73 µg/mL (≈ 75.3 µM)
- IC50 ([3]; MCF7, 72 h, read-out: IC50 72h): 26.2 ± 2.68 µg/mL (≈ 30.7 µM)
- IC50 ([3]; MCF7, 96 h, read-out: IC50 96h): 12.7 ± 0.97 µg/mL (≈ 14.8 µM)
- IC50 ([4]; 24 h, read-out: IC50 24 h): > 80 µg/mL
- IC50 ([4]; 48 h, read-out: IC50 48 h): > 80 µg/mL
- IC50 ([4]; 72 h, read-out: IC50 72h): 36.9 ± 3.18 µg/mL (≈ 43.2 µM)
- IC50 ([4]; 96 h, read-out: IC50 96h): 17.3 ± 0.83 µg/mL (≈ 20.3 µM)
- inhibition at 10 µg/mL ([4]; 96 h, read-out: inhibitory rate on cell growth higher than PTX-SLN@CUD): 40.1%
- deaths / survival of tumor-bearing nude mice during the test ([5]; 10 mg/kg i.p. every three days, 20 days): death of three nude mice
- tumor volume at 20 days / end of trial ([5]; 10 mg/kg i.p. every three days, day 20): 1000 mm^3
- tumor inhibition rate ([5]; 10 mg/kg i.p. every three days, day 20, by tumor weight): 32.93%
- change of average body weight of nude mice ([5]; 10 mg/kg, 20 days versus beginning): significant decrease
- cancer cell necrosis (H&E staining of tumors) ([5]; 10 mg/kg, after 20 days): 25%
- pathology of heart, liver and kidney tissues (H&E), acute toxicity [6]: severe necrosis
- mouse deaths in acute toxicity trial ([6]; n=10): 10 mice all died within 5 h
- pathology of heart, liver and kidney tissues (H&E), cumulative toxicity ([7]; 10 mg/kg i.p. every three days for 60 days): Some damage to cells and muscle fibers
- mouse deaths within 60 days / throughout the experiment, cumulative toxicity ([7]; 10 mg/kg i.p. every three days for 60 days, n=10): all mice in this group died
- mouse deaths within seven days, cumulative toxicity ([7]; 10 mg/kg i.p. every three days, n=10): three mice died
